Usually MBC stands for the smallest concentration meeting the test's criterion for killing. A higher MBC goes with weaker bactericidal potency. One may read the MIC as the lowest concentration found to suppress growth. Lower therefore signals greater potency. Broadly, the EC50 is the concentration needed to bring the measured effect to its halfway point. A higher EC50 goes with a less potent agent.

This note sets out measurements from ChEMBL document CHEMBL2311311, “Synthesis and in vitro activity of 1,2,4-triazole-ciprofloxacin hybrids against drug-susceptible and drug-resistant bacteria” (Eur J Med Chem, 2013).

The subject of assay [1] is Staphylococcus aureus. As to the kind of experiment: Antimicrobial activity against methicillin-resistant Staphylococcus aureus 14001 by broth microdilution method. In kind it is functional. The method, boiled down:
(§1)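 Inoculum in sterile saline (0.85% NaCl), adjusted to 0.5 McFarland (150 × 10⁶ CFU/mL). Compounds first screened by agar dilution on Mueller-Hinton agar, then titrated by broth microdilution. Medium with DMSO at the final concentration and no compound served as negative control. MIC is the lowest concentration inhibiting growth. MBC is the lowest concentration giving >99.9% reduction in CFU of the initial inoculum.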
(Broth dilution looks for growth in wells or tubes with falling amounts of substance.)

In a further assay the test system is HEK293. In words: Cytotoxicity against HEK293 cells after 48 hrs by MTT assay. In kind it is cell-based. As to conditions: Homo sapiens, HEK293, 48 h. The method, boiled down: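 HEK-293 cells were seeded at 3 × 10⁵ cells/well and pre-incubated 24 h at 37 °C under 5% CO₂. Compounds came from 50 mg/mL DMSO stocks diluted in medium with 2% FBS, at final concentrations of 2–500. Exposure was 48 h at 37 °C with MTT formazan read on a plate reader. EC50 is growth inhibition relative to control cells, given as mean ± SD of three independent experiments.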
Background: Formazan colour is commonly taken as a measure of viable cells.

For a further assay, the system named is Bacillus subtilis. As to the kind of experiment: Antimicrobial activity against Bacillus subtilis ATCC 6633 by broth microdilution method. The format is functional. Summed up: (§2)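 Inocula were saline (0.85% NaCl) suspensions at 0.5 McFarland (150 × 10⁶ CFU/mL). Compounds were first screened by agar dilution on Mueller-Hinton agar, and active ones then went to broth microdilution. MIC is the lowest concentration inhibiting growth. The negative control was medium containing DMSO at the final concentration, without compound.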

Assay [2] relates to Micrococcus luteus. In words: Antimicrobial activity against Micrococcus luteus ATCC 10240 by broth microdilution method. The format is functional. Summed up:
as §2

For assay [3], the system named is Staphylococcus epidermidis. As to the kind of experiment: Antimicrobial activity against Staphylococcus epidermidis ATCC 12228 by broth microdilution method. The format is functional. Summed up:
as §2

Another assay deals with Proteus mirabilis. In words: Antimicrobial activity against Proteus mirabilis ATCC 12453 by broth microdilution method. In kind it is functional. The method, boiled down:
as §2

In assay [4] the test system is Micrococcus luteus. In words: Ratio of ciprofloxacin MIC to compound MIC for Micrococcus luteus ATCC 10240 by broth microdilution method. In kind it is functional.
For assay [5], the system named is Staphylococcus aureus. As to the kind of experiment: Antimicrobial activity against Staphylococcus aureus ATCC 25923 by broth microdilution method. The format is functional. Summed up:
as §2

Another assay deals with Escherichia coli. In words: Antimicrobial activity against Escherichia coli ATCC 25922 by broth microdilution method. In kind it is functional. Summed up: as §2
Assay [6] deals with Staphylococcus aureus. As to the kind of experiment: Ratio of MBC to MIC for methicillin-resistant Staphylococcus aureus 14001 by broth microdilution method. The format is functional. The method, boiled down: as §1
Assay [7] has as its system Pseudomonas aeruginosa. As to the kind of experiment: Antimicrobial activity against Pseudomonas aeruginosa ATCC 9027 by broth microdilution method. In kind it is functional. The method, boiled down:
as §2

In a further assay the test system is Bacillus cereus. In words: Antimicrobial activity against Bacillus cereus ATCC 10876 by broth microdilution method. The format is functional. The method, boiled down:
as §2

Assay [8] deals with Pseudomonas aeruginosa. As to the kind of experiment: Ratio of ciprofloxacin MIC to compound MIC for Pseudomonas aeruginosa ATCC 9027 by broth microdilution method. In kind it is functional.
Assay [9] relates to Staphylococcus aureus. In words: Ratio of ciprofloxacin MIC to compound MIC for Staphylococcus aureus ATCC 25923 by broth microdilution method. In kind it is functional.
For assay [10], the system named is Staphylococcus aureus. As to the kind of experiment: Ratio of vancomycin MIC to compound MIC for methicillin-resistant Staphylococcus aureus 14001 by broth microdilution method. In kind it is functional. The method, boiled down: as §1
The subject of assay [11] is Staphylococcus aureus. As to the kind of experiment: Ratio of ciprofloxacin MIC to compound MIC for methicillin-resistant Staphylococcus aureus 14001 by broth microdilution method. In kind it is functional. The method, boiled down: as §1
Assay [12] can be described thus: Selectivity ratio of EC50 for HEK293 cells to MIC for methicillin-resistant Staphylococcus aureus 14001. In kind it is functional. Summed up: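 HEK-293 cells grown at 37 °C in humidified 5% CO₂ with penicillin and […] streptomycin. Seeded at 3 × 10⁵ cells/well for 24 h. Compounds (50 mg/mL DMSO stock) were diluted in medium with 2% FBS to final 2–500 µg/mL and applied for 48 h at 37 °C. Read-out was MTT formazan. EC50 was taken relative to control-cell growth, mean ± SD of three independent experiments, then divided by the MRSA MIC.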

Converted amounts (≈) assume the structure as drawn.

In the case of `CCn1c(-c2cccc(Cl)c2)nn(CN2CCN(c3cc4c(cc3F)c(=O)c(C(=O)O)cn4C3CC3)CC2)c1=S`, in the assay on Staphylococcus aureus [1], the MBC amounted to 0.84 µM (≈ 0.49 µg/mL). Besides, the MIC was 0.41 µM (≈ 0.239 µg/mL) against Staphylococcus aureus [1]; 0.1 µM (≈ 0.0583 µg/mL) against Bacillus subtilis; 0.84 µM (≈ 0.49 µg/mL) in the assay on Micrococcus luteus [2]; 0.84 µM (≈ 0.49 µg/mL) in [3]; 0.051 µM (≈ 0.0297 µg/mL) in the assay with Proteus mirabilis; 0.84 µM (≈ 0.49 µg/mL) against Staphylococcus aureus [5]. Also, the minimal inhibitory concentration (MIC) against Escherichia coli was determined as 0.051 µM (≈ 0.0297 µg/mL); in the assay with Pseudomonas aeruginosa [7], 0.41 µM (≈ 0.239 µg/mL); against Bacillus cereus it was 0.2 µM (≈ 0.117 µg/mL). In the assay on HEK293, it took 39.7 µM to reach a half-maximal effect (EC50). For the same compound, the Ratio in the assay on Micrococcus luteus [4] came out at 7.5; in the assay on Staphylococcus aureus [6], 2.

As for `O=C(O)c1cn(C2CC2)c2cc(N3CCN(Cn4nc(-c5cccc(O)c5)n(-c5ccc(Cl)cc5Cl)c4=S)CC3)c(F)cc2c1=O`, the MBC with Staphylococcus aureus [1] was 0.71 µM (≈ 0.484 µg/mL). In addition, the MIC with Staphylococcus aureus [1] amounted to 0.35 µM (≈ 0.239 µg/mL); with Bacillus subtilis, 0.18 µM (≈ 0.123 µg/mL); with Micrococcus luteus [2], 1.44 µM (≈ 0.981 µg/mL); in assay [3] it was 0.35 µM (≈ 0.239 µg/mL); against Proteus mirabilis, 0.022 µM (≈ 0.015 µg/mL); in the assay on Staphylococcus aureus [5] it was 0.35 µM (≈ 0.239 µg/mL). Further, the MIC against Escherichia coli came out at 0.044 µM (≈ 0.03 µg/mL); against Pseudomonas aeruginosa [7] it was 0.088 µM (≈ 0.06 µg/mL); against Bacillus cereus, 0.18 µM (≈ 0.123 µg/mL). In addition, the Ratio in the assay with Pseudomonas aeruginosa [8] was 8; in the assay with Staphylococcus aureus [9], 8.5; with Staphylococcus aureus [6], 2.

On to `O=C(O)c1cn(C2CC2)c2cc(N3CCN(Cn4nc(-c5cccc(O)c5)n(-c5cc(Cl)cc(Cl)c5)c4=S)CC3)c(F)cc2c1=O`, for which the MBC in the assay with Staphylococcus aureus [1] was found to be 0.35 µM (≈ 0.239 µg/mL). For the same compound, the MIC against Staphylococcus aureus [1] came to 0.088 µM (≈ 0.06 µg/mL); in the assay on Bacillus subtilis it was 0.18 µM (≈ 0.123 µg/mL); with Micrococcus luteus [2], 1.44 µM (≈ 0.981 µg/mL); in [3], 0.35 µM (≈ 0.239 µg/mL); with Proteus mirabilis it was 0.044 µM (≈ 0.03 µg/mL); against Staphylococcus aureus [5] it was 0.72 µM (≈ 0.491 µg/mL). The MIC against Escherichia coli worked out at 0.022 µM (≈ 0.015 µg/mL); in the assay on Pseudomonas aeruginosa [7], 0.088 µM (≈ 0.06 µg/mL); against Bacillus cereus, 0.18 µM (≈ 0.123 µg/mL). The Ratio was 8 in the assay on Staphylococcus aureus [10]; 8 in the assay on Pseudomonas aeruginosa [8]; 17 with Staphylococcus aureus [11]; 600 in [12]; 4 in the assay on Staphylococcus aureus [6]. Besides, the EC50 in the assay with HEK293 was 53 µM.
